ChEMBL document CHEMBL1152919, “Chloro-oxime derivatives as novel small molecule chaperone amplifiers” (Bioorg Med Chem Lett, 2009)
Several values for one entry are separate records, joined by “and”; a condition that tells them apart may be missing. Equal values may be shown once. Activity calls are given as the source filed them. The calls are words filed in the database; no cut-off is given here.

What was measured:
[1] = Cytotoxicity against human HeLa cells by MTS assay; format: cell-based
[2] = Cytotoxicity against human SK-N-SH cells by MTS assay; format: cell-based
How it was run: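 SK-N-SH cells, 14,000/well, seeded in DMEM with 10% FBS 18 h before compound (1:200 dilution; final 0.3–80 µM). MTS read-out; % inhibition = (MTS DMSO − MTS compound)/MTS DMSO ×100; CC50 by nonlinear regression; average SD across runs 14%.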

[3] = tested on: SK-N-SH; assay: Cytoprotective activity against 26S proteasome inhibitor MG132-induced stress in human SK-N-SH cells assessed as cell viability treated 1 hr before MG132 challenge measured after 24 hrs; format: functional, cell-based
How it was run: (§1)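 SK-N-SH cells, 12,500/well, exposed to compound 1 h ahead of MG-132 (5 µM final), then 24 h. Viability by ATPlite-1step luminescence; increased ATP% = (RLU compound − RLU DMSO)/RLU DMSO ×100, with DMSO as negative control. Tested 0.3–80 µM in twofold steps; EC50 from nonlinear regression curve fit; max cytoprotection >60% scored active.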

[4] = target: T1, Heat shock factor protein 1 (Homo sapiens) (UniProt Q00613); assay: Transcriptional activation of HSF1 in human HeLa cells assessed as granule formation treated for 3 hrs at 37 degC without heat shock by immunocytochemical staining
T1 sequence (whole entry): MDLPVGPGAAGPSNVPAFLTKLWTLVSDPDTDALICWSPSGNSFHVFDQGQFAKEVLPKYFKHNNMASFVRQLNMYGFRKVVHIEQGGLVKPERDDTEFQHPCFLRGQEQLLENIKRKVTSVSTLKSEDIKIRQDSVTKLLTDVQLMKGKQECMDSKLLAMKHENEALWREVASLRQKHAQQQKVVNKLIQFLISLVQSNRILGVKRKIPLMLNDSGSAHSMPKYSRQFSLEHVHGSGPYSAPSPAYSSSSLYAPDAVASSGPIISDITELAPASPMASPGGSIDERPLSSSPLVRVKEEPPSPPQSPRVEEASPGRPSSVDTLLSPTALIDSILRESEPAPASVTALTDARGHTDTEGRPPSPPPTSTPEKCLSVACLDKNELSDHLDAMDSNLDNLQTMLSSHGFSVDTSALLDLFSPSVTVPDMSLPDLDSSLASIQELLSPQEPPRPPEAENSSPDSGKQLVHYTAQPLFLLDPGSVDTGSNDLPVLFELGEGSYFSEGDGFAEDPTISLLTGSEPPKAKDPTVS

[5] = target: T2, Heat shock factor protein 1 (Homo sapiens, UniProt Q00613); assay: Transcriptional activation of HSF1 in heat shock stress-induced human HeLa cells assessed as granule formation at 80 uM treated 1 hr before heat shock challenge measured after 2 hrs by immunocytochemical staining; format: cell-based
T2 sequence (Q00613 whole entry): T1 sequence (whole entry)

[6] = target: T1, Heat shock factor protein 1 (Homo sapiens); assay: Transcriptional activation of HSF1 in heat shock stress-induced human HeLa cells assessed as granule formation treated 1 hr before heat shock challenge measured after 2 hrs by immunocytochemical staining; format: cell-based
How it was run: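 HeLa cells given compound 1 h, then heat shock at 41 °C for 2 h without recovery; HSF1 immunocytochemical staining, quantified by high-content imaging. Range 0.3–80 µM, twofold dilution, 200-fold overall.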

[7] = tested on: SK-N-SH; assay: Decrease in human SK-N-SH cells proliferation upto 20 uM by Click-iT assay; format: functional, cell-based
How it was run: (§2)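 Click-iT cell proliferation assay, run on HeLa and SK-N-SH cells across 0–20 µM compound.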

[8] = tested on: HeLa; assay: Stimulation of human HeLa cells proliferation upto 20 uM by Click-iT assay; format: functional, cell-based; how it was run: as §2
[9] = tested on: HeLa; assay: Cytotoxicity against human HeLa cells at 80 uM by MTS assay; format: cell-based
[10] = tested on: PC-12; assay: Cytoprotective activity against tunicamycin-induced endoplasmic reticulum stress in rat PC12 cells assessed as viability after 43 hrs relative to control; format: functional
How it was run: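 PC12 cells, 5000/well, differentiated with NGF (50 ng/ml final) for 5–7 days until neurites appear. Compound (1:20 dilution) given together with tunicamycin (750 ng/mL final) for 43 h at 37 °C. Viability by ATPlite; ATP increase expressed against the DMSO plus tunicamycin control.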

[11] = tested on: SK-N-SH; assay: Cytoprotective activity against MG132-induced stress in human SK-N-SH cells assessed as survivality treated 1 hr before MG132 challenge measured after 24 hrs relative to control; format: functional; how it was run: as §1
[12] = tested on: HeLa; assay: Increase in HSP70 expression in heat shock stress-induced human HeLa cells assessed as granule formation after 2 hrs of recovery time by immunocytochemical staining; format: functional, cell-based
How it was run: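 HeLa cells heat-shocked at 41 °C; HSP70 immunocytochemical staining 2 h after heat shock; automated image acquisition, quantifying HSP70 granule count and total granule area.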

[13] = Homo sapiens, SK-N-SH, read-out: EC50

Compound | Activity [4] | EC50 [3, 13] [µM] | CC50 [1] [µM] | CC50 [2] [µM] | further results
OC(CO/N=C(\Cl)c1cc2ccccc2s1)CN1CCCCC1 (stereo not drawn) |  |  | > 80 | 67.7 | EC50 ([3]; sk-n-sh): Not Active
OC(CO/N=C(\Cl)c1cc2ccccc2o1)CN1CCCCC1 (stereo not drawn) |  |  | > 80 | > 80 | EC50 ([3]; sk-n-sh): Not Active
CCCCN(CCCC)CC(O)CO/N=C(\Cl)c1nc2ccccc2o1 (stereo not drawn) | inactive | 22.3 | > 80 | 41 | 
OC(CO/N=C(\Cl)c1nc2ccccc2s1)CN1CCCCC1 (stereo not drawn) | inactive | 13.5 | 49.1 | 26.5 | 
CO/C(=N\OCC(O)CN1CCCCC1)c1nc2ccccc2o1 (stereo not drawn) |  |  | > 80 | > 80 | EC50 ([3]; sk-n-sh): Not Active
CCC(C)N(CC(O)CO/N=C(\Cl)c1nc2ccccc2o1)C(C)CC (stereo not drawn) | inactive | 20.9 |  | 54.2 | Activity [5]: 62% and 25%; Activity [6]: inactive
OC(CO/N=C(\Cl)c1nc2ccccc2o1)CN1CCCC(F)C1 (stereo not drawn) | inactive | 20 | 52.7 | 49.8 | 
Cl/C(=N\OCCCN1CCCCC1)c1nc2ccccc2o1 |  | 58.7 | > 80 | > 80 | 
O=C(NCC(O)CO/N=C(\Cl)c1nc2ccccc2o1)N1CCCCC1 (stereo not drawn) | inactive | 43.6 | 46.9 | 59.6 | Activity [5]: 28%; Activity [6]: inactive
OC(CO/N=C(\Cl)c1nc2cc(F)ccc2o1)CN1CCCCC1 (stereo not drawn) | inactive | 12 | > 80 | 62.4 | 
O=C(NOCC(O)CN1CCCCC1)c1nc2ccccc2o1 (stereo not drawn) |  |  | > 80 | > 80 | EC50 ([3]; sk-n-sh): Not Active
CC1CCCC(C)N1CC(O)CO/N=C(\Cl)c1nc2ccccc2o1 (stereo not drawn) | inactive | 11.1 | 78.9 | 36.2 | 
C/C(=N\OCC(O)CN1CCCCC1)c1nc2ccccc2o1 (stereo not drawn) |  |  | > 80 | > 80 | EC50 ([3]; sk-n-sh): Not Active
OC(CO/N=C(\Cl)c1nc2ccccc2o1)CN1CCC(F)CC1 (stereo not drawn) | inactive | 18.8 |  | 52.6 | Activity [5]: 63%; Inhibition [9]: 35%
OC(CO/N=C(\Cl)c1nc2ccccc2s1)CN1CCCC1 (stereo not drawn) | inactive |  | 60.1 | 31.1 | EC50 ([3]; sk-n-sh): Not Active
CC(C)(C)NCC(O)CO/N=C(\Cl)c1nc2ccccc2o1 (stereo not drawn) | inactive |  | 55.4 | 24.7 | Activity [6]: inactive; EC50 ([3]; sk-n-sh): Not Active
OC(CO/N=C(\Cl)c1nc2ccccc2o1)CN1CCCCC1 (stereo not drawn) |  | 15.7 | 41.7 | 26 | Activity [10]: >200%; Activity [7]: Active; Activity [8]: inactive; Activity [11]: 90.6%; Activity [12]: 51%; EC50 ([12]; Homo sapiens, HeLa, 2 h): 32.9 µM; Activity [6]: 58%
OC(CO/N=C(/c1nc2ccccc2o1)C(F)(F)F)CN1CCCCC1 (stereo not drawn) |  |  | > 80 | > 80 | EC50 ([3]; sk-n-sh): Not Active
CCCN(CC)CC(O)CO/N=C(\Cl)c1nc2ccccc2o1 (stereo not drawn) | inactive | 12.4 | 40.7 | 42.1 | 
OC(CO/N=C(\Cl)c1nc2ccccc2o1)CN1CCC(F)(F)CC1 (stereo not drawn) | inactive | 26.4 | > 80 | > 80 | Activity [5]: 49%
CC(C)N(CC(O)CO/N=C(\Cl)c1nc2ccccc2o1)C(C)C (stereo not drawn) | inactive | 14.7 | 45 | 30.8 | Activity [10]: >150% and 300%
OC(CO/N=C(\Cl)c1nc2ccccc2o1)CN1CCOCC1 (stereo not drawn) |  | 61.7 | > 80 | > 80 | 
CS(=O)(=O)NCC(O)CO/N=C(\Cl)c1nc2ccccc2o1 (stereo not drawn) |  | 39.3 | 48.5 | > 80 | 
CC(=O)NCC(O)CO/N=C(\Cl)c1nc2ccccc2o1 (stereo not drawn) |  | 41.9 | > 80 | > 80 | 
OC(CO/N=C/c1nc2ccccc2o1)CN1CCCCC1 (stereo not drawn) |  |  | > 80 | > 80 | EC50 ([3]; sk-n-sh): Not Active

More lines, main results first:

Activity [4] | EC50 [3, 13] [µM] | Compound | CC50 [1] [µM] | CC50 [2] [µM] | further results
inactive | 10.2 | CCCN(CCC)CC(O)CO/N=C(\Cl)c1nc2ccccc2o1 (stereo not drawn) |  | 46.4 | 
inactive | 10.2 | CCN(CC)CC(O)CO/N=C(\Cl)c1nc2ccccc2o1 (stereo not drawn) |  | 36.2 | 
inactive | 9.5 | Cc1ccc2oc(/C(Cl)=N/OCC(O)CN3CCCCC3)nc2c1 (stereo not drawn) |  | 34.6 | 
inactive | 7.9 | CN(C)S(=O)(=O)c1ccc2nc(/C(Cl)=N/OCC(O)CN3CCCCC3)oc2c1 (stereo not drawn) | 45.1 | 42.4 | 
inactive | 8.9 | CCCN(CC(O)CO/N=C(\Cl)c1nc2ccccc2o1)C(C)C (stereo not drawn) | 57.6 | 50.4 | Activity [7]: Active; Activity [8]: inactive
inactive | 8.2 | CC(C)N(CCO)CC(O)CO/N=C(\Cl)c1nc2ccccc2o1 (stereo not drawn) | 50.2 | 30.6 | 
inactive | 6.3 | CC(C)N(CC(O)CO/N=C(\Cl)c1nc2ccccc2o1)CC1CC1 (stereo not drawn) | 24.4 | 32.7 | 
inactive | 5.2 | OC(CO/N=C(\Cl)c1nc2c(ccc3ccccc32)o1)CN1CCCCC1 (stereo not drawn) | 18.9 | 17.4 | 
inactive | 9 | OC(CO/N=C(\Cl)c1nc2ccc(Cl)cc2o1)CN1CCCCC1 (stereo not drawn) | 44.2 | 20 | 
inactive | 6.9 | OC(CO/N=C(\Cl)c1nc2c(F)cccc2o1)CN1CCCCC1 (stereo not drawn) | 40.2 | 20.3 | 
inactive | 9.9 | CC(C)N(CC(O)CO/N=C(\Cl)c1nc2ccccc2o1)C(C)(C)C (stereo not drawn) | 30.8 | 40.3 | 
inactive | 6.3 | OC(CO/N=C(\Cl)c1nc2cc(Cl)ccc2o1)CN1CCCCC1 (stereo not drawn) | 31.4 | 23.2 | 
inactive | 11 | OC(CO/N=C(\Cl)c1nc2ccc(F)cc2o1)CN1CCCCC1 (stereo not drawn) | > 80 | 37.3 | 
inactive | 6.1 | Cc1ccc2nc(/C(Cl)=N/OCC(O)CN3CCCCC3)oc2c1 (stereo not drawn) | 18.8 | 28 | 
inactive | 9.3 | CC1CC(C)CN(CC(O)CO/N=C(\Cl)c2nc3ccccc3o2)C1 (stereo not drawn) | 55.3 | 34 | 
inactive | 3.8 | OC(CO/N=C(\Cl)c1nc2cccc(F)c2o1)CN1CCCCC1 (stereo not drawn) | 19.3 | 16.9 | 
inactive | 5.9 | CCS(=O)(=O)c1ccc2oc(/C(Cl)=N/OCC(O)CN3CCCCC3)nc2c1 (stereo not drawn) | 41.4 | 44.2 | 
inactive | 10.1 | CC(C)N(CCCF)CC(O)CO/N=C(\Cl)c1nc2ccccc2o1 (stereo not drawn) | 33.8 | 46 | 
